The results in this text go back to ChEMBL document CHEMBL1687717 (Antimicrob Agents Chemother, 2008).

Data set [1] deals with Staphylococcus aureus. Nature of the data set: Inhibition of Staphylococcus aureus MN8 infection induced IL-8 production in human HVEC assessed as at 100 ug/ml by enzyme-linked immunosorbent assay. The format is functional, organism-based. Summed up:
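Human vaginal epithelial cells in keratinocyte serum-free medium without antibiotics were seeded 2–3 days beforehand in 96-well plates. S. aureus MN8 was grown overnight in Todd-Hewitt broth, washed and resuspended in PBS at pH 7.2. Cells received 10^6–10^8 CFU in triplicate, with or without GML at 100 µg/ml, for 6 h. IL-8 was measured by ELISA.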

Data set [2] in a line: Effect on growth of Lactobacillus crispatus at 50 ug/ml after 24 hrs. Summed up:
(§1)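 L. crispatus grown in Todd-Hewitt broth flasks at 37°C with shaking, with or without nonformulated GML at 20, 50 or 100 µg/ml. The starting inoculum was 3.0 x 10^6/ml. Samples were taken over 24 h for CFU plate counts.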

A short description of data set [3]: Effect on lactic acid production in Lactobacillus crispatus at 50 ug/ml after 8 to 24 hrs. The format is ADME. In short, it runs like this:
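Todd-Hewitt broth cultures of L. crispatus were started at 3.0 x 10^6/ml with or without nonformulated GML at 50 µg/ml and incubated at 37°C with shaking. Culture pH was measured on samples removed at set times as an acid-production read-out.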

Data set [4] has as its system Lactobacillus crispatus. Nature of the data set: Suppression of cell viability loss of Lactobacillus crispatus in stationary phase culture at 100 ug/ml after 48 hrs.
A short description of data set [5]: Effect on growth of Lactobacillus crispatus using 5% compound-formulated gel after 24 hrs. In short, it runs like this: (§2)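 Agar disk test: paper disks carrying 30 µl of 5% GML in K-Y warming gel were placed on Todd-Hewitt agar lawns of about 10^6 L. crispatus or S. aureus MN8. Plates were incubated overnight at 37°C in 7% CO2 and scored for visible growth inhibition around the disks. Done in quadruplicate.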

The test system of the next data set is Staphylococcus. The experiment in a line: Effect on growth of vaginal coagulase negative staphylococci flora in rhesus monkey administered twice daily dose of 5% compound-formulated gel for first 8 weeks followed by 3-weeks rest period and subsequent once daily dose for […] measured 6 months post dose. In kind it is functional, organism-based. Summed up: (§3)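 Rhesus macaques (9 on GML, 3 on vehicle per time point) received 1 ml intravaginal gel containing 50 mg GML in K-Y warming gel, or vehicle gel, by needleless syringe. Dosing was twice daily for 8 weeks, then 3 weeks of rest, then once daily for 11 weeks. Vaginal swabs were taken 1 h post-dose, held at 4°C, serially diluted in Todd-Hewitt broth and plated on chocolate agar at 37°C in 7% CO2.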

Data set [6] relates to Lactobacillus crispatus. The experiment in a line: Suppression of cell viability loss of Lactobacillus crispatus in stationary phase culture at 100 ug/ml after 48 hrs. The format is functional. Summed up: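 Stationary-phase L. crispatus broth cultures were incubated a further 48 h at 37°C without GML or with GML at 100 µg/ml. Viable counts were then determined by plating.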

The subject of data set [7] is Rhesus monkey. Nature of the data set: Toxicity in rhesus monkey assessed as induction of vaginal mucosal lesions administered twice daily dose of 5% compound-formulated gel for first 8 weeks followed by 3-weeks rest period and subsequent once daily dose for […] measured 6 months post dose by extensive colposcopy. As to conditions: in vivo, topical_or_ocular, 4383 h. In kind it is organism-based, Macaca mulatta.

The next data set has as its system Gardnerella. Nature of the data set: Bactericidal activity against Gardnerella at >=20 ug/ml. The format is functional.
Data set [8] relates to Staphylococcus aureus. The experiment in a line: Growth inhibition of Staphylococcus aureus MN8 using 5% compound-formulated gel after 24 hrs. The format is functional, organism-based. Summed up: as §2
For data set [9], the system named is Rhesus monkey. Nature of the data set: Toxicity in rhesus monkey assessed as induction of vaginal inflammation administered twice daily dose of 5% compound-formulated gel for first 8 weeks followed by 3-weeks rest period and subsequent once daily dose for […] measured 6 months post dose by extensive colposcopy. The format is organism-based, Macaca mulatta. The settings on record: in vivo, topical_or_ocular, 4383 h.

Data set [10] in a line: Effect on growth of vaginal Lactobacillus flora in rhesus monkey administered twice daily dose of 5% compound-formulated gel for first 8 weeks followed by 3-weeks rest period and subsequent once daily dose for […] measured 6 months post dose. As to conditions: in vivo, topical_or_ocular, 4383 h. In short, it runs like this:
as §3

Data set [11] has as its system Human immunodeficiency virus 1. Nature of the data set: Antiviral activity against HIV1 infected in human T cells assessed as inhibition of viral infection at 100 ug/mL. In kind it is functional, organism-based. As to conditions: T-cell.
A further data set relates to Haemophilus. Nature of the data set: Bactericidal activity against Haemophilus at >=20 ug/ml. In kind it is functional, organism-based.
A short description of data set [12]: Effect on growth of Lactobacillus crispatus at 20 ug/ml after 24 hrs. Summed up: as §1
The test system of a further data set is Helicobacter. The experiment in a line: Bactericidal activity against Helicobacter at >=20 ug/ml. The format is functional.

The source made the active and inactive calls. The calls are words filed in the database; no cut-off is given here.

In the case of `CCCCCCCCCCCC(=O)OCC(O)CO` (stereo unspecified) [GLYCEROL MONOLAURATE], the inhibition result (in the data set on Staphylococcus aureus [1]; with Gardnerella; in data set [11]; in the data set on Haemophilus; in the data set on Helicobacter) was “Active” throughout. In addition, the Activity entry (in [2]; in [3]; in [5]; with Staphylococcus; with Rhesus monkey [7]; in the data set on Rhesus monkey [9]) was “Non-toxic” in each case. The Activity entry in data set [10] and in data set [12] was “Non-toxic” throughout. Further, the outcome in the data set on Lactobacillus crispatus [4] and in the data set on Lactobacillus crispatus [6] was Active. Also, the “growth inhibition (GI)” value in the data set on Staphylococcus aureus [8] was “Active”.
